Assay [1] deals with Candida albicans. Kind of assay: Antifungal activity against Candida albicans in yeast extract-peptone-glucose medium at 374 ug/ml after 48 hrs by disc diffusion assay in presence of 0.01% of sodium dodecylsulphate. It counts as functional. The following applies: read-out: DIZ. The gist of the method: (§1)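 Disc diffusion on YEPD agar containing a cell-wall-disrupting agent (SDS, Congo red or calcofluor white) and spread with a set number of C. albicans cells. Compound and reference solvent spotted on 0.5 cm discs. Incubated at 30 °C, then inhibition zone diameter measured against solvent.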

The test system of assay [2] is Candida albicans. Kind of assay: Antifungal activity against Candida albicans in yeast extract-peptone-glucose medium at 374 ug/ml after 48 hrs by disc diffusion assay in presence of rhodamine 6G.
In assay [3] the test system is Escherichia coli. Briefly: Antibacterial activity against Escherichia coli harboring ampicillin-resistance gene encoding plasmid at 250 ug/ml after 24 hrs by disc diffusion assay. It is filed as functional. The note with it: read-out: DIZ. The gist of the method:
(§2)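 Disc diffusion used an E. coli strain carrying a plasmid that encodes an ampicillin-resistance gene. Inhibition zone diameters were recorded and compared against the corresponding solvent controls.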

Assay [4] relates to Candida albicans. Kind of assay: Antifungal activity against Candida albicans in yeast extract-peptone-glucose medium at 374 ug/ml after 48 hrs by disc diffusion assay in presence of 150 ug/ml of congo red. It counts as functional. An outline of the steps:
as §1
A general note: Agar diffusion results depend on both activity and mobility in agar.

Assay [5] relates to Candida albicans. Briefly: Antifungal activity against Candida albicans in yeast extract-peptone-glucose medium at 428 ug/ml after 48 hrs by disc diffusion assay in presence of 100 ug/ml of calcofluor white. It counts as functional. An outline of the steps: as §1
The subject of assay [6] is Candida albicans. Briefly: Antifungal activity against Candida albicans in yeast extract-peptone-glucose medium at 428 ug/ml after 48 hrs by disc diffusion assay in presence of rhodamine 6G.
Assay [7] concerns Candida albicans. Kind of assay: Antifungal activity against Candida albicans in yeast extract-peptone-glucose medium at 428 ug/ml after 48 hrs by disc diffusion assay in presence of 0.01% of sodium dodecylsulphate. It is filed as functional. The following applies: read-out: DIZ. The gist of the method:
as §1

Assay [8] relates to Candida albicans. Kind of assay: Antifungal activity against Candida albicans in yeast extract-peptone-glucose medium at 428 ug/ml after 48 hrs by disc diffusion assay. It is filed as functional. The note with it: read-out: DIZ. An outline of the steps:
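Solid-phase assay on YEPD agar spread with a set number of C. albicans cells. Compound solution and reference solvent spotted onto 0.5 cm discs. Plates incubated at 30 °C, and inhibition zone diameter measured against solvent control.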

Assay [9] relates to Escherichia coli. Kind of assay: Antibacterial activity against Escherichia coli harboring ampicillin-resistance gene encoding plasmid at 428 ug/ml after 24 hrs by disc diffusion assay. It is filed as functional. The note with it: read-out: DIZ. The gist of the method:
as §2

The test system of assay [10] is Candida albicans. Kind of assay: Antifungal activity against Candida albicans in yeast extract-peptone-glucose medium at 428 ug/ml after 48 hrs by disc diffusion assay in presence of 150 ug/ml of congo red. It is filed as functional. An outline of the steps: as §1
In assay [11] the test system is Candida albicans. Briefly: Antifungal activity against Candida albicans in synthetic dextrose minimal medium after 48 hrs by ELISA based serial dilution method.
Assay [12] concerns Candida albicans. Kind of assay: Antifungal activity against Candida albicans in yeast extract-peptone-glucose medium at 375 ug/ml after 48 hrs by disc diffusion assay. It counts as functional. The following applies: read-out: DIZ. An outline of the steps: (§3)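 C. albicans cells at a set number were spread on YEPD agar, either plain or containing the cell-wall disruptant named in the line (SDS, Congo red or calcofluor white). Compound solution, or the reference solvent as control, was spotted onto 0.5 cm discs placed on the lawn. Plates were incubated at 30 °C and the inhibition zone diameter was measured.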

The subject of assay [13] is Candida albicans. Briefly: Antifungal activity against Candida albicans in yeast extract-peptone-glucose medium at 375 ug/ml after 48 hrs by disc diffusion assay in presence of rhodamine 6G.
For assay [14], the system named is Candida albicans. Briefly: Antifungal activity against Candida albicans in yeast extract-peptone-glucose medium at 375 ug/ml after 48 hrs by disc diffusion assay in presence of 150 ug/ml of congo red. It is filed as functional. An outline of the steps:
as §3

Assay [15] relates to Candida albicans. Kind of assay: Antifungal activity against Candida albicans in yeast extract-peptone-glucose medium at 375 ug/ml after 48 hrs by disc diffusion assay in presence of 100 ug/ml of calcofluor white. It counts as functional. An outline of the steps: as §3
Assay [16] concerns Escherichia coli. Briefly: Antibacterial activity against Escherichia coli harboring ampicillin-resistance gene encoding plasmid at 500 ug/ml after 24 hrs by disc diffusion assay. The note with it: read-out: DIZ. It counts as functional. An outline of the steps: as §2
The test system of assay [17] is Candida albicans. Kind of assay: Antifungal activity against Candida albicans in yeast extract-peptone-glucose medium at 375 ug/ml after 48 hrs by disc diffusion assay in presence of 0.01% of sodium dodecylsulphate. It counts as functional. The note with it: read-out: DIZ. The gist of the method: as §3
The subject of assay [18] is Candida albicans. Kind of assay: Antifungal activity against Candida albicans in yeast extract-peptone-glucose medium at 250 ug/ml after 48 hrs by disc diffusion assay in presence of rhodamine 6G.
The subject of assay [19] is Candida albicans. Kind of assay: Antifungal activity against Candida albicans in yeast extract-peptone-glucose medium at 250 ug/ml after 48 hrs by disc diffusion assay in presence of 0.01% of sodium dodecylsulphate. It counts as functional. The note with it: read-out: DIZ. An outline of the steps:
as §3

The subject of assay [20] is Candida albicans. Kind of assay: Antifungal activity against Candida albicans in yeast extract-peptone-glucose medium at 250 ug/ml after 48 hrs by disc diffusion assay. It counts as functional. The note with it: read-out: DIZ. An outline of the steps:
as §3

In assay [21] the test system is Candida albicans. Briefly: Antifungal activity against Candida albicans in yeast extract-peptone-glucose medium at 250 ug/ml after 48 hrs by disc diffusion assay in presence of 150 ug/ml of congo red. It counts as functional. An outline of the steps:
as §3

For assay [22], the system named is Candida albicans. Kind of assay: Antifungal activity against Candida albicans in yeast extract-peptone-glucose medium at 250 ug/ml after 48 hrs by disc diffusion assay in presence of 100 ug/ml of calcofluor white. It is filed as functional. An outline of the steps:
as §3

For assay [23], the system named is Candida albicans. Kind of assay: Antifungal activity against Candida albicans in yeast extract-peptone-glucose medium at 150 ug/ml after 48 hrs by disc diffusion assay in presence of 150 ug/ml of congo red. It is filed as functional. The note with it: read-out: DIZ. An outline of the steps: as §3
Assay [24] concerns Candida albicans. Briefly: Antifungal activity against Candida albicans in yeast extract-peptone-glucose medium at 150 ug/ml after 48 hrs by disc diffusion assay in presence of 0.01% of sodium dodecylsulphate. It is filed as functional. The following applies: read-out: DIZ. An outline of the steps: as §3
Assay [25] has as its system Escherichia coli. Kind of assay: Antibacterial activity against Escherichia coli harboring ampicillin-resistance gene encoding plasmid at 300 ug/ml after 24 hrs by disc diffusion assay. It counts as functional. The note with it: read-out: DIZ. An outline of the steps: as §2
The test system of assay [26] is Candida albicans. Briefly: Antifungal activity against Candida albicans in yeast extract-peptone-glucose medium at 150 ug/ml after 48 hrs by disc diffusion assay. It is filed as functional. The note with it: read-out: DIZ. The gist of the method: as §3
Assay [27] deals with Candida albicans. Kind of assay: Antifungal activity against Candida albicans in yeast extract-peptone-glucose medium at 150 ug/ml after 48 hrs by disc diffusion assay in presence of 100 ug/ml of calcofluor white. It counts as functional. The gist of the method: as §3

Here are results for 6 compounds from ChEMBL document CHEMBL1777792, “Synthesis and evaluation of indole-based new scaffolds for antimicrobial activities--identification of promising candidates” (Bioorg Med Chem Lett, 2011).

For the compound `O=C(C(=O)N1CCCCC1)c1cn(CCCn2cc(C(=O)C(=O)N3CCCCC3)c3ccccc32)c2ccccc12`, in assay [1], the zone of inhibition at 374 µg/mL worked out at 7.5 mm. Moreover, the “diameter of the inhibition zone (DIZ)” value in assay [2] and in assay [4] was 6.5 mm each time. Also, the zone of inhibition at 250 µg/mL in [3] came to 9.5 mm.

The IC50 is the concentration that inhibits the measured activity by half. Low readings indicate higher potency, high ones lower potency. As to `O=C(C(=O)N1CCCC1)c1cn(CCCn2cc(C(=O)C(=O)N3CCCC3)c3ccccc32)c2ccccc12`, the “diameter of the inhibition zone (DIZ)” value in assay [5] is 6.5 mm; in assay [6], 6.5 mm; in assay [10], 5.5 mm. The values for the zone of inhibition at 428 µg/mL in [7], in assay [8] and in assay [9] were 6.5 mm, 7.5 mm and 8 mm, respectively. The compound further gave an IC50 in assay [11] of 465 µM.

With `O=C(C(=O)N1CCOCC1)c1cn(CCCn2cc(C(=O)C(=O)N3CCOCC3)c3ccccc32)c2ccccc12`, the zone of inhibition at 375 µg/mL in [12] was determined as 7 mm; in assay [17], 8.5 mm. Moreover, the entries for the “diameter of the inhibition zone (DIZ)” value in [13], in assay [14] and in [15] were 7.5 mm, 8 mm and 6.5 mm, respectively. Further, in assay [16], the zone of inhibition at 500 µg/mL was determined as 6 mm.

As for `O=C(NCc1ccccc1)C(=O)c1cn(CCCn2cc(C(=O)C(=O)NCc3ccccc3)c3ccccc32)c2ccccc12`, the “diameter of the inhibition zone (DIZ)” value in [18] is 7 mm; in assay [21], 8 mm; in [22] it was 7 mm. The zone of inhibition at 250 µg/mL in [19] came to 8.5 mm; in [3] it was 12 mm; in assay [20], 9 mm. In addition, inhibition in assay [11] was half-maximal at 121 µM (IC50).

For the compound `O=C(C(=O)N1CCCCC1)c1cn(CCCCn2cc(C(=O)C(=O)N3CCCCC3)c3ccccc32)c2ccccc12`, the zone of inhibition at 150 µg/mL in assay [23] stood at 6 mm; in assay [24] it was 6.5 mm; in assay [26], 6 mm. Also, the zone of inhibition at 300 µg/mL in assay [25] came to 10.5 mm. The “diameter of the inhibition zone (DIZ)” value in assay [27] is reported as 6 mm.

In the case of `O=C(C(=O)N1CCCC1)c1cn(CCCCn2cc(C(=O)C(=O)N3CCCC3)c3ccccc32)c2ccccc12`, the zone of inhibition at 375 µg/mL in assay [12] is 7.5 mm; in [17], 8 mm. Further, the “diameter of the inhibition zone (DIZ)” value is given as 7.5 mm in assay [13], 8 mm in assay [14] and 7.5 mm in [15]. Further, the zone of inhibition at 500 µg/mL in assay [16] was found to be 10.5 mm. Further, half-maximal inhibition in assay [11] (IC50) required 78 µM.
